Test results: ChEMBL document CHEMBL1921692 (J Med Chem, 2011)

The molecules below were run against Growth hormone secretagogue receptor type 1 (Homo sapiens, UniProt Q92847) (assay: Displacement of [125I-His9]-ghrelin from human GRLN receptor by radioligand binding assay).
Procedure, shortened: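 Competitive binding on isolated membranes expressing GRLN, with 125I-His-9 octanoylated ghrelin as radioligand.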

Sequence of Growth hormone secretagogue receptor type 1 (Q92847 whole entry): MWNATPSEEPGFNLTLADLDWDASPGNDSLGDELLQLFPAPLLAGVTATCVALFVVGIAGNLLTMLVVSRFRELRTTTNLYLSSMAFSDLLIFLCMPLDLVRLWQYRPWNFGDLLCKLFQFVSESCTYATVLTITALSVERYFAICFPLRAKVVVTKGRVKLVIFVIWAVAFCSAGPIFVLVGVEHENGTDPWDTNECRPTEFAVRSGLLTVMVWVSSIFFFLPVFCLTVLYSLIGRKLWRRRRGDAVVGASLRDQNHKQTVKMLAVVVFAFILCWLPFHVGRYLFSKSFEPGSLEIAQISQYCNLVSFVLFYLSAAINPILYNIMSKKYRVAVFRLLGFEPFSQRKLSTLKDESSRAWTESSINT

| SMILES | Ki [nM] |
| --- | --- |
| CC[C@H]1NC(=O)[C@H]([C@@H](C)CC)NC[C@@H](C)Oc2ccccc2CCCNC(=O)[C@@H](Cc2ccccc2)NC1=O | 35 |
| CN1CC(=O)N[C@H](Cc2ccccc2)C(=O)NCCCc2ccccc2OCCN[C@@H](CCCCN)C1=O | 1100 |
| CCCC[C@H]1NC(=O)CN(C)C(=O)[C@H](CCC)NCCOc2ccccc2CCCNC1=O | 400 |
| CCC[C@H](NCCOc1ccccc1/C=C/CNC(C)=O)C(=O)N(C)CC(=O)N[C@H](Cc1ccccc1)C(N)=O | > 10000 |
| CN1CC(=O)N[C@H](Cc2ccccc2)C(=O)NCCCc2ccccc2OCCN[C@@H](Cc2ccccc2)C1=O | 670 |
| CC[C@H](C)[C@@H]1NCCCCCCCCNC(=O)[C@@H](Cc2ccccc2)NC(=O)[C@@H](C)N(C)C1=O | 1500 |
| CC[C@H](C)[C@@H]1NCCCc2ccccc2CCCNC(=O)[C@@H](Cc2ccccc2)NC(=O)[C@@H](C)N(C)C1=O | 81 |
| CC[C@H](C)[C@@H]1NC[C@@H](C)Oc2ccccc2CCCNC(=O)[C@@H](Cc2ccccc2)NC(=O)[C@@H](C(C)C)NC1=O | 380 |
| CC[C@H](C)[C@@H]1NCCCc2ccccc2CCNC(=O)[C@@H](Cc2ccccc2)NC(=O)[C@@H](C)N(C)C1=O | 400 |

Second part, the molecule after the results:

| Ki [nM] | SMILES |
| --- | --- |
| 68 | CCC[C@@H]1NCCOc2ccccc2CCCNC(=O)[C@@H](Cc2ccccc2)NC(=O)CN(C)C1=O |
| 25 | CC(C)C[C@@H]1NCCOc2ccccc2CCCNC(=O)[C@@H](Cc2ccccc2)NC(=O)[C@@H](C)N(C)C1=O |
| 19 | C[C@@H]1C(=O)N[C@H](Cc2ccc(F)cc2)C(=O)NCCCc2cccc3c2O[C@@H](CC3)CN[C@@H](C2CC2)C(=O)N1C |
| 1200 | CCC[C@H]1NCCOc2ccccc2CCCNC(=O)[C@@H](Cc2ccccc2)NC(=O)CN(C)C1=O |
| 43 | CC[C@H](C)[C@@H]1NCCOc2ccccc2CCCNC(=O)[C@@H](CCc2ccccc2)NC(=O)[C@@H](C)N(C)C1=O |
| 580 | CCC[C@@H]1NCCOc2ccccc2CCCNC(=O)[C@@H](Cc2ccccc2)NC(=O)[C@H](C)N(C)C1=O |
| 380 | CCC[C@@H]1NCCOc2ccccc2CCCNC(=O)[C@H](Cc2ccccc2)NC(=O)CN(C)C1=O |
| 6.4 | CC[C@H](C)[C@@H]1NCCOc2ccccc2CCCNC(=O)[C@@H](Cc2ccccc2)NC(=O)[C@@H](C)N(C)C1=O |
| 58 | C[C@@H]1C(=O)N[C@H](Cc2ccc(F)cc2)C(=O)NCCCc2cc(F)ccc2OCCN[C@@H](C2CC2)C(=O)N1C |
| 21 | C[C@@H]1C(=O)N[C@H](Cc2cccc(F)c2)C(=O)NCCCc2ccccc2OCCN[C@@H](C2CC2)C(=O)N1C |
| 500 | CCC[C@@H]1NCCOc2ccccc2CCCNC(=O)[C@@H](Cc2ccccc2)NC(=O)[C@@H](C)NC1=O |
